# Screening results (PubChem BioAssay)
# Compounds with a hit are over-represented: about 1.5% of the library has one in this group of screens.
# CXCR6 block: CXCR6 (human) receptor inhibition; CHO-K1 PathHunter CXCR6 beta-arrestin, luminescence; hit rate 0.36% among 360,000; inhibition, % at 20 µM; AID 602244; in the data active = inhibition above about 34%, passing the limit was not always enough;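 also: antagonist mode with CXCL16 agonist at 10 nM final; 0% = 10 nM CXCL16 with DMSO and 100% = unstimulated wells without agonist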
# EBI2 antag: EBI2 (human) antagonism; EBI2 beta-arrestin recruitment, luminescence, 7a,25-OHC stimulated; inhibition, % at 5 µM; hit rate 0.81% among 360,000; in the data active = inhibition above about 38%;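 also: enzyme fragment complementation signal reports receptor beta-arrestin coupling in cells; 0% = agonist plus DMSO wells and 100% = wells without agonist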
# Target sequence (P32249 whole entry, looked up, the tested form may be a part): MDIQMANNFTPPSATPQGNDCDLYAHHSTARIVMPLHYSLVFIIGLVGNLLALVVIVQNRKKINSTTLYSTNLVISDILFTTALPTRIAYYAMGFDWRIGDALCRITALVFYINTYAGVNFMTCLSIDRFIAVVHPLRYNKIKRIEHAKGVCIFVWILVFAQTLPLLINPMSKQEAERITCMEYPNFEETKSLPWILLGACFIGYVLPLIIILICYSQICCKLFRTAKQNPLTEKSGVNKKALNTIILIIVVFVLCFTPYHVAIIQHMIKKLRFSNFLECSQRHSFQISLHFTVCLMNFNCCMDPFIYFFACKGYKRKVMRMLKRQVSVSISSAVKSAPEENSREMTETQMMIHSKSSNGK
# APJ antag: APJ receptor antagonism. inhibition, % at 20 µM. CHO-K1 APJ beta-arrestin complementation, luminescence. hit rate 0.32% among 330,000. P35414;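 active = inhibition above about 40% at 20 µM, limit read from the data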;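 also: cells challenged with 10 nM apelin-13 agonist together with compound; plate controls were apelin-13 plus DMSO wells for no effect and DMSO wells lacking apelin-13 for full effect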
# CCR6 antag: blocks CCL20-driven beta-arrestin recruitment at human CCR6; P51684; CHO-K1 CCR6 PathHunter beta-arrestin, luminescence, CCL20-stimulated; hit rate 0.49% among 340,000; inhibition, % at 20 µM;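 active = compounds whose inhibition of the agonist-driven luminescence signal at 20 µM reaches about 50%, limit read from the data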;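 also: cells stimulated with CCL20 at 14 nM final; plate controls were DMSO with CCL20 for no effect and DMSO without agonist for full effect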
# APJ ag: agonists of human APJ apelin receptor. activation, % at 20 µM. hit rate 0.11% among 330,000. CHO-K1 APJ PathHunter beta-arrestin, luminescence; 0% DMSO wells, 100% apelin. AID 2520;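 active = activation more than six SD over the plate average, tested at 20 µM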;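 also: 0% = DMSO alone and 100% = apelin-13 at 10 nM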
#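 system = engineered CHO-K1 APJ arrestin reporter cells | input = 1000 cells per well | timing = overnight seeding, 90 min compound at 25 °C, 1 h detection | measured by = enzyme-fragment complementation luminescence | read-out = beta-arrestin recruitment to APJ as agonist activity, luminescent signal | control set = negative DMSO alone, positive Apelin-13 at 10 nM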
# EBI2 antag conf: EBI2 (human) antagonism, single concentration confirmation; shares compounds with EBI2 antag; EBI2 beta-arrestin luminescence, 7a,25-OHC antagonism; inhibition, % at 5 µM; hit rate 29% among 2,400; AID 651997;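 active = inhibition of at least 50%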
# EBI2 ag: EBI2 agonism counter-screen; shares compounds with EBI2 antag; EBI2-expressing cells, agonist mode, luminescence, 60 min; 0% vehicle, 100% 7α,25-dihydroxycholesterol control; activation, % at 5 µM; AID 652000; 2,400 tested, under 10 active;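 active = activation of at least 50%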
# bGal cs: inhibits E. coli beta-galactosidase, counter-screen for EBI2 antagonists; shares compounds with EBI2 antag; purified beta-galactosidase, luminescent Galacton Star, 15 min; inhibition, % at 5 µM; hit rate 1% among 2,400; AID 652176;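 active = replicate-average signal at least 3 plate SD below neutral wells, shown as high inhibition, flagging enzyme-inhibiting false positives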;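 also: 0% = DMSO wells with enzyme and 100% = wells lacking enzyme; higher means stronger loss of beta-gal luminescence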
# An asterisk follows results filed as active; · = no result shown.
SMILES,CXCR6 block,EBI2 antag,APJ antag,CCR6 antag,APJ ag,EBI2 antag conf,EBI2 ag,bGal cs
Cc1nc(NC(=O)CSc2nnc(-c3ccccc3)c(-c3ccccc3)n2)c(Cl)cc1Cl,5.8,41.5*,5.2,12.8,-2.0,24.8,0.7,3.3
N#C/C(=C\c1ccc(-c2nc3ccccc3s2)o1)C(N)=O,3.6,39.0,5.1,9.0,-1.0,·,·,·
O=C(NCc1ccccc1)c1ccc(CS(=O)Cc2ccc(Cl)cc2)o1 (configuration not stated),10.8,7.8,2.5,9.9,-2.2,·,·,·
COc1cc(C(=O)N2CCN(C(=O)c3cc(-c4ccc(Br)cc4)n[nH]3)CC2)cc(OC)c1OC,1.5,52.0*,-50.6,3.6,-1.1,9.8,-0.5,-13.3
O=C(NC(=S)NNS(=O)(=O)c1ccc(Cl)cc1)c1cccnc1,-2.9,8.5,-28.5,-8.5,0.1,·,·,·
Cc1ccc2c(c1)[C@H]1[C@H](CO2)[C@H](c2ccccc2)[C@]2(C)C(=O)N(Cc3ccc(Cl)cc3)CC(=O)N12,8.2,47.8*,-2.4,13.7,-2.6,30.8,-1.3,-9.2
COc1cc(C(=O)N2Cc3cc4ccccc4nc3C2C)cc(OC)c1OC (configuration not stated),-5.4,1.7,·,·,·,·,·,·
COc1cc(/C=N/NC(=O)COc2ccc(Cl)cc2)ccc1OS(=O)(=O)c1ccc(C)cc1,-3.4,42.4*,-20.6,9.2,6.6,4.6,-1.3,-6.3
O=C(COc1ccccc1)N1CCN(S(=O)(=O)c2ccc(Br)cc2)CC1,0.7,64.2*,8.0,16.5,1.6,38.5,-0.3,-14.9
O=C(/C=C/c1ccccc1)N1CCN(C(=O)c2ccco2)CC1,0.9,63.4*,-11.2,4.9,-0.7,48.5,0.7,9.5
CCC(NC(=O)c1ccncc1)c1ccccc1 (configuration not stated),1.4,-6.0,5.6,4.9,-2.7,·,·,·
COc1ccc(C2=CC(=O)C[C@H](c3ccc(OC)c(OC)c3)C2)cc1,0.2,32.5,15.1,12.4,-2.5,·,·,·
Cc1ccccc1OCC(=O)NNC(=O)C1CCN(c2ncnc3sc(C)c(C)c23)CC1,-12.7,49.9*,-14.2,-9.4,4.1,19.8,0.8,5.5
Cc1ccc(C(=O)COC(=O)c2ccc3c(c2)C(=O)N(c2cccc4ncccc24)C3=O)cc1C,4.2,47.9*,-0.3,11.4,2.3,1.2,-1.6,-8.6
COc1ccc(CCNC(=O)C23CN(Cc4ccccc4)CC2C(c2cccc([N+](=O)[O-])c2)=NO3)cc1 (configuration not stated),1.7,51.8*,-1.5,2.7,2.4,44.9,0.9,-2.5
O=[N+]([O-])c1ccc(Cl)cc1Sc1cccc2cccnc12,2.1,5.1,8.0,-14.0,-2.7,·,·,·
COc1ccc(-c2cc(C(=O)N3CCN(Cc4ccccc4)CC3)no2)cc1OC,-12.3,-18.5,-26.9,-7.9,-1.8,·,·,·
O=C(COc1ccc(Br)cc1)N1CCN(c2ncccn2)CC1,-8.5,93.9*,-6.1,-4.3,-4.3,78.7*,0.2,1.5
O=C(O)c1ccccc1NS(=O)(=O)c1cccc(C(F)(F)F)c1,5.9,-10.6,9.1,3.5,-4.4,·,·,·
Cc1ccc2oc(C(=O)N3CCC(O)(c4cccc(C(F)(F)F)c4)CC3)c(C)c2c1,0.2,56.9*,-5.9,25.4,-3.6,43.6,-0.9,-4.7
Cc1ccc(/C=C/C(=O)c2ccc(N3CCOCC3)cc2)s1,-1.6,64.8*,9.3,-2.7,-2.9,43.2,-0.9,-9.2
CN(Cc1ccc(Cl)c(Cl)c1)C(=O)c1cccc(S(=O)(=O)N2CCN(Cc3ccccc3)CC2)c1,-2.8,57.7*,15.4,2.4,-3.6,28.1,0.9,6.3
COc1ccc(C(=O)Nc2ccc3ccccc3c2)cc1,-4.7,55.2*,0.8,15.1,2.7,38.3,-0.5,-5.9
O=C(/C=C/c1cccc(Br)c1)N1CCN(c2cccc(C(F)(F)F)c2)CC1,4.8,16.8,5.7,22.2,-0.8,·,·,·
O=P1(c2ccccc2)C=Cn2c1cc1c2CCCC1 (configuration not stated),-9.9,-10.3,3.1,-4.3,-1.6,·,·,·
